Reference: ChEMBL document CHEMBL4513216, “Probing the Open Global Health Chemical Diversity Library for Multistage-Active Starting Points for Next-Generation Antimalarials” (ACS Infect Dis, 2020)

Experiment: Toxicity liver stage against HepG2, at 10uM
Assay type: cell-based
Set-up: test concentration 10 uM, cell line HepG2-A16-CD81EGFP
Details: human, HepG2-A16-CD81EGFP cells; read-out: INHIBITION
Procedure, shortened: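 Uninfected HepG2-A16-CD81EGFP cells, 3 × 10^3 per well, 1536-well, plated on prespotted compound at 10 μM final, parasite-free screening media added to match infected plates; puromycin 10 μM positive, DMSO 0.5% negative; run in parallel with 48 h PbLuc assay at 37 °C, 5% CO2; viability by CellTiter-Glo luminescence, normalized to controls.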

| SMILES | cytotoxicity at 10 µM [%] |
| --- | --- |
| CCOc1ncccc1CNCc1c(C)nn(C)c1N(C)C | -1.35 |
| Cc1cc(-c2cnn(CCNC(=O)c3cc[nH]n3)c2C2CC2)on1 | -13.6 |
| Cc1cn(CC(=O)Nc2cc(C(C)(C)C)nn2C)cn1 | 0.79 |
| Cc1nc(N2CCOCC2)nc2c1CN(CC(=O)N(C)C)CC2 | -101 |
| O=C(NCCc1ccccn1)N1CCOC(c2ccccc2Cl)C1 (stereo not given) | -7.75 |
| Cc1ccc2c(n1)N(CC1CC1)CCN(C(=O)NC1CC1)C2 | -3.09 |
| COCCC(C)NCc1ccccc1-n1ccnc1 (stereo not given) | 1.91 |
| CC(C)C1Nc2ccccc2C(=O)N1CC(=O)Nc1nc2c(s1)CCC2 (stereo not given) | 2.31 |
| CCOc1cccc(CNC2CCCN(Cc3noc(C)n3)C2)c1 (stereo not given) | -2.3 |
| Cc1cccc(NC(=O)C2CCCN2C(=O)c2ccco2)c1C (stereo not given) | -2.59 |
| CCCOCCOC(=O)c1ccc2c(c1)[nH]c(=O)n2C | -16.4 |
| c1cc(CN2CCO[C@H]3[C@H](OCC4CCOCC4)CC[C@@H]32)co1 | -117 |
| O=C(CC1CC1)N[C@@H]1CN(C(=O)c2ccsc2)C[C@@H]2CCCO[C@@H]21 | -109 |
| CCOCCn1nc(C)cc1C(=O)N(C)Cc1cccc2ncccc12 | 4.2 |
| O=C(c1cnccn1)N1C[C@H]2CC[C@@H](C1)N(S(=O)(=O)c1cccnc1)C2 | -2.03 |
| Cc1ccc(CN2C[C@@H](OCc3ccccn3)[C@H]3COC[C@H]32)o1 | -114 |
| CCC(=O)N1CCC(Cc2cnc(Nc3cnccn3)cn2)CC1 | -2.19 |
| COc1cccc(NC(=O)CC2Cn3ncnc3NC2=O)c1 (stereo not given) | 4.4 |
| CC(Oc1ccc(F)cc1)C(=O)N(CC(N)=O)C1CCCC1 (stereo not given) | 0.217 |
| CCSc1nc(N)c(NC(=O)c2ccc(OC)c(OC)c2)c(=O)[nH]1 | -6.24 |
| COC(=O)c1ccc(NC(C)c2ccc3c(c2)NC(=O)CO3)nn1 (stereo not given) | -4.75 |
| CSc1ccccc1CN1CCn2nc(CNC(C)=O)cc2C1 | -17 |
| CC(Cc1ccccc1Br)NC(=O)CCS(C)(=O)=O (stereo not given) | -4.44 |
| O=C(Cc1c[nH]c(=O)[nH]c1=O)N1CCCCC1CCc1ccccc1 (stereo not given) | -9.05 |
| CCCc1nc(C)c(C(=O)NC2CCN(c3ncccn3)CC2)s1 | 16.7 |
| CCc1nc2n(n1)CC(NCc1cnc(-c3ccccc3)nc1)CC2 (stereo not given) | 0.702 |
| Cc1cc(C)n(CC2CCCCN2C(=O)c2ccc3c(c2)OCO3)n1 (stereo not given) | 5.44 |

| SMILES | cytotoxicity at 10 µM [%] |
| --- | --- |
| CC(C)(C)Oc1ccncc1NCc1cscn1 | 15.7 |
| CN1CCOC(C(=O)N2CCC3(CCCCC3)C2)C1 (stereo not given) | 5.41 |
| Cc1ccc(-n2c(COCC(=O)O)nc3c(C)cccc32)nc1 | 2.43 |
| Cc1cc(C)n(CC(=O)NC(Cc2ccsc2)c2ccccn2)c(=O)n1 (stereo not given) | -1.91 |
| CC(C)N(Cc1ccc(C(F)(F)F)nc1)Cc1cnn(C)c1 | 1.36 |
| Cc1cc2n(n1)CC(CNCc1ccccc1-n1cccn1)CN2 (stereo not given) | -11.5 |
| Cc1cc(CN2C[C@@H]3COC[C@]3(CNC(=O)c3ccsc3)C2)no1 | 1.41 |
| COCCCS(=O)(=O)N1CCN(Cc2cccn2C)CC1 | -9.53 |
| Cc1noc(C)c1CCC(=O)N[C@@H]1CCC[C@@H](Oc2cccnc2)[C@@H]1O | -0.903 |
| Cc1ccc(N2CCCC3(CCN(C(=O)c4sccc4C)C3)C2)nn1 (stereo not given) | -107 |
| c1cc(CNCC2CNc3ccnn3C2)cc(N2CCCCC2)n1 (stereo not given) | 6.91 |
| COCCN(CC(F)F)c1cc(C(F)(F)F)nc2ncnn12 | 4.11 |
| CCn1c(CN(C)C)nnc1C1CCN(Cc2ccc(Cl)cc2)CC1 | 1.77 |
| Cn1cc(C(=O)N2CC[C@@]3(O)CCN(C4CCCCC4)C[C@H]3C2)cn1 | -131 |
| COc1cc(-c2nc(N)n[nH]2)cc(OC)c1OC | -10.2 |
| O=C(N1CCOCC(O)C1)C1(c2ccc(Cl)cc2)CCC1 (stereo not given) | -4.24 |
| CN1CC(=O)N(c2cccc(F)c2)CC12CCN(Cc1cncn1C)C2 (stereo not given) | -0.791 |
| Cc1cc(C(=O)N2CCCC2c2nnc3n2CCCCC3)on1 (stereo not given) | 1.68 |
| CC(C)CCNC(=O)c1ccc(Cl)c(NS(C)(=O)=O)c1 | 2.2 |
| Cc1c(NC(C)C(C)C)cccc1C(=O)NCc1nnc(C)n1C (stereo not given) | 6.45 |
| CC(C)C(=O)N1CCOC[C@H](Oc2ccc(C(F)(F)F)cc2)C1 | 4.53 |
| c1cc(N2CCOCC(Cc3ccc4[nH]ccc4c3)C2)ncn1 (stereo not given) | -15.9 |
| CC(C)NC(=O)CC1CC2(CCN(S(C)(=O)=O)CC2)c2ccccc21 (stereo not given) | -2.48 |
| Cc1cc(CN(C)C(=O)c2ccc(N(C)C)nc2)no1 | -5.4 |
| CC(=O)N1CCCC1c1ccc(C(=O)N2CCOCC2)s1 (stereo not given) | 6.92 |
| Cc1cc(F)ccc1S(=O)(=O)NCC(O)c1cccn1C (stereo not given) | -5.62 |
| COc1ccccc1CN(CCCn1ccnc1)CC1CCOC1 (stereo not given) | 11 |

| SMILES | cytotoxicity at 10 µM [%] |
| --- | --- |
| COc1cccc(CCC(=O)Nc2c(C)nn(C)c2C)c1OC | 1.98 |
| Cn1cnnc1S(=O)(=O)C1CCN(S(=O)(=O)c2ccc(F)c(Cl)c2)CC1 | -7.2 |
| CC(C)Cn1cncc1Cn1cccc(C(F)(F)F)c1=O | -10.2 |
| Cc1ccc(CN2Cc3nnn(C)c3C(COCC3CC3)C2)s1 (stereo not given) | 4.27 |
| CC(C)CNC(=O)CN1CCCC(c2ccc(C(=O)O)cc2)C1 (stereo not given) | -6.49 |
| CSc1ccccc1NC(=O)N1C[C@@H](N(C)C)[C@H](c2ccc(C)cc2)C1 | -12 |
| Cn1ncc2c(=O)[nH]c(CN3CCCC3c3ccccc3Cl)nc21 (stereo not given) | -4.8 |
| CC(C)CC(CC(C)C)NC(=O)c1ccn(C)c(=O)c1 | -0.717 |
| Cc1nc(CNC(=O)[C@@H]2CCCN2C(=O)OC(C)(C)C)cs1 | -0.602 |
| CCC(CO)NCc1ccc(-c2ccc(F)cc2)o1 (stereo not given) | -5.67 |
| COc1cccc(CNCc2ccnc(N3CCOCC3)c2)c1OC | 7.26 |
| O=c1oc(-c2ccc(F)cc2)nn1CCc1ccncc1 | -3.57 |
| O=S(=O)(C/C=C/c1ccccc1)Cc1nc(C2CC2)no1 | -12.4 |
| CS(=O)(=O)NCc1cc2n(n1)CCCN(Cc1cccc(C#N)c1)C2 | -8.33 |
| CCN(Cc1nc2c(cnn2C)c(=O)[nH]1)Cc1cccs1 | 1.49 |
| CSCCCN1CCC[C@]2(C(=O)O)CN(c3cnccn3)CC[C@@H]12 | 8.26 |
| CN(C)Cc1nnc(C(=O)N(C)Cc2ccc(F)cc2)o1 | 0.624 |
| O=C(COc1ccc(Cl)cc1)NCc1nncn1C1CC1 | 7.67 |
| O=C(Nc1ccc2c(c1)OCO2)N1CCN(CCn2ccnc2)CC1 | -14.2 |
| CCc1n[nH]c(C2CN(C(=O)Cc3ccc(C)nc3)CCO2)n1 (stereo not given) | 6.97 |
| CN(Cc1ccccc1-n1cccn1)c1nc(N)nc2c1CCNCC2 | -12.2 |
| CCCc1nc(C(=O)N2C[C@H](CO)C[C@H](CN3CCOCC3)C2)cs1 | 3.79 |
| CNC(=O)[C@@H]1[C@H]2CNCCN2C[C@H]1c1ccccc1 | 3.28 |
| Cn1ccnc1COc1ccc(COC(=O)C2CCCO2)cc1 (stereo not given) | -1.39 |
| Cc1oc(C)c(C(=O)NCc2cccc(NC(=O)CN(C)C)c2)c1C | -6.54 |
| O=C(NCCc1c[nH]cn1)c1ccc(S(=O)(=O)NC2CCCC2)cc1 | -7.2 |
